# Bioassay records (PubChem BioAssay)
# This is a sample that favours compounds with a hit; in the whole collection about 3.1% have one here.
# KCNK3 block – human KCNK3 channel inhibition, primary screen; B-score at 10 µM; AID 602410; actives 0.84% (n = 340,000); CHO-KCNK3 thallium flux, FluxOR fluorescence; active compounds read low;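 active = B-score under library mean minus 4 SD, starting fluorescence ratio at most library mean plus 5 SD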;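 also: more negative B-score means stronger inhibition of thallium flux through KCNK3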
# KCNQ1 pot – potentiates or activates the human KCNQ1 potassium channel. CHO-K1 KCNQ1, thallium flux FluxOR fluorescence; active compounds read high. actives 0.35% (n = 310,000). AID 2648. P51787. B-score at 10 µM;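 active = fluorescence ratio B-score, a plate-corrected score, at least three library SD, with initial intensity B-score within 5 SD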
#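 Medium – assay buffer, equal DMSO in all wells · Material – CHO-K1 cell line with stable KCNQ1 potassium channel expression · Signal – kinetic FluxOR thallium fluorescence, 10-s 1-Hz baseline, 110-s post-stimulus read · Compound – single concentration per compound, DMSO matched to controls · Schedule – 37 °C overnight plating, 90-min dark dye load, 20-min compound pretreatment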
# KCNK9 block – human KCNK9 channel inhibition | Q9NPC2 | HEK293 KCNK9, FluxOR thallium flux fluorescence; active compounds read low | B-score at 10 µM | actives 1.2% (n = 310,000);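 active = ratio B-score over 3 SD below the library mean, with starting fluorescence within 5 SD of its mean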;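 also: negative B-score means less thallium flux so channel inhibition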
# Target sequence (Q9NPC2 whole entry, looked up): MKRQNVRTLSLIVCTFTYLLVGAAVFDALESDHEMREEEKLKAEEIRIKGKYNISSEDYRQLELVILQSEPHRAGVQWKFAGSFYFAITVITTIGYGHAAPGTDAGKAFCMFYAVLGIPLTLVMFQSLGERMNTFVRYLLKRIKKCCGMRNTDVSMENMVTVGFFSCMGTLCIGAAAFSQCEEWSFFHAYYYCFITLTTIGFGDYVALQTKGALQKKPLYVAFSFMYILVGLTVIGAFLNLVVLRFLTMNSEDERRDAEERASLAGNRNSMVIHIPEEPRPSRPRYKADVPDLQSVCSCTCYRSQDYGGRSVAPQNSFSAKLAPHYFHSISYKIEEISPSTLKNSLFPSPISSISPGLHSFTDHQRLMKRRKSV
# hERG protect – hERG (human) protection from proarrhythmic block; activation (rescue from dofetilide block), less the hit threshold, % at 10 µM; CHO-hERG, FluxOR thallium flux, dofetilide IC70 present; Q12809; actives 0.51% (n = 310,000); AID 1511;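 active = activation above the mean of controls blocked by dofetilide plus 5 SD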;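 also: thallium influx through hERG after potassium depolarization seen as dye fluorescence rise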
# KCNQ1 block – blocks the human KCNQ1 potassium channel | B-score at 10 µM | actives 1.3% (n = 310,000) | P51787 | CHO-K1 KCNQ1, FluxOR thallium flux fluorescence; active compounds read high;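 active = compounds whose thallium flux B-score, printed positive for inhibition, exceeds three library SD while starting fluorescence stays within three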;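 also: channel opened by potassium depolarization with thallium stimulus after 20 min compound exposure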
# KCNK9 block conf – confirmation of human KCNK9 potassium channel inhibitors. actives 43% (n = 4,900). inhibition, % at 10 µM. shares compounds with KCNK9 block. HEK293 KCNK9 cells, FluxOR thallium flux fluorescence. AID 492992;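 active = thallium signal inhibited by more than 5 SD of the compound-free buffer control wells, on both duplicate plates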;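 also: 0% = assay buffer control wells without compound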
# Kir21 sel – mouse Kir2.1 off-target activity of KCNK9 modulators. shares compounds with KCNK9 block. Kir2.1 cells, FluxOR thallium flux fluorescence. inhibition, % at 10 µM. actives 4% (n = 4,900). AID 492993;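 active = thallium signal drop more than 5 SD beyond the mean of the no-compound control wells, seen in both duplicate plates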;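 also: signal is fluorescence rise after thallium addition divided by baseline fluorescence; plate controls were assay buffer only for no effect and full block by chlorpromazine control for full effect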
# KCNK9 uninduced – second check of KCNK9 modulator effects in non-induced HEK293 cells | FluxOR thallium flux | AID 492997 | inhibition, % at 10 µM | shares compounds with KCNK9 block | actives 40% (n = 4,900);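 active = thallium signal drop beyond 5 SD of the untreated control mean, on both duplicate plates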;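 also: plate controls were buffer only IC0 wells for no effect and SID17386958 at its maximal inhibitory level for full effect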
# Numbers without * were called inactive; i = inactive; nt = not tested or not shown; ! = a repeat was not active.
SMILES,KCNK3 block,KCNQ1 pot,KCNK9 block,hERG protect,KCNQ1 block,KCNK9 block conf,Kir21 sel,KCNK9 uninduced
Cc1ccc(C(c2nnnn2Cc2cccs2)N2CCN(Cc3ccc4c(c3)OCO4)CC2)cc1 (centres undefined),i,i,-12*,-18,i,i,i,32%*
COc1ccc(OCC(=O)NC(=S)Nc2ccc3c4c(cccc24)CC3)cc1,i,i,i,2,i,i,i,i
CCNC(=O)CC1C(=O)N(c2ccc(C)cc2)C(=O)N1CCc1sccc1C (centres undefined),i,i,i,-7,i,nt,nt,nt
COc1ccc(S(=O)(=O)N2CCN(CC(O)COc3ccc(CC#N)cc3)CC2)cc1OC (centres undefined),i,i,i,-9,i,nt,nt,nt
CC(=O)C1=C(C)NC(SCC(=O)c2ccc(Cl)cc2Cl)=C(C#N)C1c1ccco1 (centres undefined),-9.6*,i,-10*,-20,i,61%*,i,36%*
Oc1c(Cl)cc(Cl)cc1C=Nc1cc(C(F)(F)F)ccc1N1CCc2ccccc2C1,i,i,i,1,i,nt,nt,nt
CCOC(=O)N1CCN(c2ccncc2S(=O)(=O)N2CCCCC2)CC1,i,i,i,-3,i,nt,nt,nt
O=S(=O)(Nc1ccc(-n2cnnn2)cc1)c1ccc(F)c(F)c1F,i,i,i,-5,i,nt,nt,nt
Cc1ccc(N2C(N)=C(C#N)C(c3cc(CN4CCOCC4)cs3)C3=C2CC(C)(C)CC3=O)cc1 (centres undefined),i,i,i,-2,i,nt,nt,nt
Cc1ccc(/C=C2/NC(=O)N(Cc3ccccc3F)C2=O)s1,i,i,i,-5,i,nt,nt,nt
C=C(C)c1cccc(C(C)(C)NC(=O)NC2CC(C)(C)NC(C)(C)C2)c1,i,i,i,-9,i,nt,nt,nt
CCC(=O)Nc1c2c(nn1-c1ccc(OC)cc1)CSC2,i,i,i,-7,i,nt,nt,nt
C=C(c1ccc(O)cc1)c1ccc(O)cc1,i,i,-11*,-18,i,46%*,i,i
Cc1ccccc1CN1CCN(c2nc3ccccc3s2)CC1,i,i,i,-1,i,i,i,34%*
COc1ccc(/C=N/NC(=O)CSc2nnc(CCCc3ccc(OC)c(C)c3)o2)cc1,i,i,i,-16,i,i,i,i
COc1ccc(CCNC(=O)C2CCCN(c3ncccn3)C2)cc1 (centres undefined),i,i,i,-9,i,nt,nt,nt
COc1cc(-c2nnc(COC(=O)c3ccc(C)o3)o2)cc(OC)c1OC,i,nt,nt,nt,nt,nt,nt,nt
CSc1ccc(CN(C)CC(=O)Nc2ccc(C)cc2Br)cc1,i,i,i,-7,i,i,i,i
CCc1ccc(-c2cc(C)no2)cc1S(=O)(=O)N1CCN(c2cc(C)ccc2C)CC1,i,i,i,-8,i,i,i,i
CCC(Sc1nc2ncccc2[nH]1)C(=O)NCCc1ccccc1 (centres undefined),i,i,i,-6,i,nt,nt,nt
COc1ccccc1CN(C)CC(=O)Nc1ccc(Cl)cc1C(F)(F)F,i,i,-14*,-10,i,49%*,i,42%*
C=CCn1c(SCCC)nc2sc3c(c2c1=O)CCc1ccccc1-3,i,i,i,-8,i,i,i,i
CCCCCCCCCCCCCCCCn1cc[n+](C)c1,-12*!,i,-12*!,-37,10*!,62%*,44%*,26%*
CCOc1ccc(-c2nc(C#N)c(N3CCCCCC3)o2)cc1,i,i,-8.6*,-20,i,50%*,i,40%*
C=CCN1C(=O)C(Cc2ccccc2)S/C1=N/N=C/c1cccs1 (centres undefined),i,i,i,-9,8*,i,i,i
SMILES,KCNK3 block,KCNQ1 pot,KCNK9 block,hERG protect,KCNQ1 block,KCNK9 block conf,Kir21 sel,KCNK9 uninduced
NS(=O)(=O)c1ccc(NC(=S)Nc2ccn(Cc3cccc4ccccc34)n2)cc1,i,i,i,-4,i,i,i,i
Cn1c(=O)[nH]c(=O)c2c1[nH]c(=S)n2CCCc1ccccc1,i,i,i,-2,i,i,i,28%*
CCN(CC(=O)NCc1ccc(Cl)cc1)C(=O)CSCC(=O)Nc1cccc(C)c1,i,i,i,-9,i,nt,nt,nt
CCn1c2c(c3cc(Br)ccc31)CCC/C2=N\O,i,i,i,-4,i,nt,nt,nt
CSc1nc(NCc2ccco2)c2ccccc2n1,i,i,i,-4,i,nt,nt,nt
CSc1ccccc1C(=O)N(C)Cc1ccccc1,i,i,i,-15,i,nt,nt,nt
COc1ccc(NC(=O)CSc2nnc(Cc3cccs3)n2-c2ccc(C)cc2)cc1,i,i,i,-7,i,i,i,i
O=C(CNC(=O)c1ccccc1F)NCc1ccncc1,i,nt,nt,nt,nt,nt,nt,nt
Cc1ccc(NC(=S)N(Cc2ccccc2)C(C)C)cc1,i,i,i,-4,i,nt,nt,nt
CN(C)C(=S)SCCn1c(N)nc(N(C)C)nc1=O,i,i,i,-2,i,nt,nt,nt
Cc1ccc2cc(C)c(N3CCN(c4ccccn4)CC3)nc2c1,i,i,i,-9,i,i,i,26%*
c1cc2c3c(cccc3c1)NC1(CCCCCC1)N2,i,i,i,-3,i,nt,nt,nt
Fc1ccc(C2c3[nH]c4ccccc4c3CCN2Cc2ccoc2)cc1 (centres undefined),i,i,i,-9,i,i,i,i
O=C(NC1CCCCC1)C1CC(=O)N(Cc2ccccc2)C1 (centres undefined),i,i,i,-7,i,nt,nt,nt
CN(C(=O)c1cc(COc2ccc(F)cc2Cl)on1)C1CCCc2ccccc21 (centres undefined),i,i,i,-9,i,i,i,24%*
